Publication PMC10325562 (Circulation, 2023)
Entries after “also recorded” stand apart in the source; their conditions may differ. Where two headings read alike, the source gives them in different places.

What was measured:
[1] = Oral bioavailability in cynomolgus monkeys with permeation enhancer; format: in vivo; settings: formulated with an established PE
Solubility = format: physicochemical
rats = assay: Safety pharmacology and 1-month repeat-dose toxicity studies, rats; format: in vivo; settings: safety pharmacology and 1-month repeat-dose toxicity
monkeys = assay: Safety pharmacology and 1-month repeat-dose toxicity studies, monkeys; format: in vivo; settings: safety pharmacology and 1-month repeat-dose toxicity
PCSK9 in human plasma = PCSK9 in human plasma (Homo sapiens, UniProt Q8NBP7); assay: In vitro titration of PCSK9 in human plasma; format: binding
Sequence of PCSK9 in human plasma (Q8NBP7 153-692): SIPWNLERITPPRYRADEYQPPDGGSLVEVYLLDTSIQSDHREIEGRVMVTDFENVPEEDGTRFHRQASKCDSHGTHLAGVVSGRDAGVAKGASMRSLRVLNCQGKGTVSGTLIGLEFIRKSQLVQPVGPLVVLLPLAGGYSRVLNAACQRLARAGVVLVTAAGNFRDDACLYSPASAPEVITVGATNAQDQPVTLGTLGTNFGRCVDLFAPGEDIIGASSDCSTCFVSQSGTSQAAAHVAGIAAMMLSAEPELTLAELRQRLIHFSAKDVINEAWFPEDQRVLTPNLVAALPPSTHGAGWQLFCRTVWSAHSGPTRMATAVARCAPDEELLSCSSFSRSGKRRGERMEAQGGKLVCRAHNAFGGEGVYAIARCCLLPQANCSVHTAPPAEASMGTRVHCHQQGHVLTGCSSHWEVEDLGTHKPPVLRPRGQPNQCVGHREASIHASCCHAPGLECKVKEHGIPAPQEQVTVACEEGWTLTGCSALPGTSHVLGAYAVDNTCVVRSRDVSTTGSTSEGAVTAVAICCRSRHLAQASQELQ
Outline: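 Pooled EDTA-anticoagulated plasma (human, n=20 donors; or cynomolgus monkey) spiked with test compound at 0, 0.3, 1, 3, 5, 10, 50, 100, 500 and 1000 nM, from 0.1 mM DMSO stocks. Incubated 30 min at 25°C. Target engagement measured on 50 μL aliquots by affinity capture, enzymatic digestion and LC-MS/MS.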

[2] = Standard genotoxicity/mutagenicity assessments
[3] = Study-003 multiple oral dose plasma pharmacokinetics; format: in vivo, human; settings: for Accumulation ratio (Day 14/Day 1) AUC0-24 / Accumulation ratio (Day 14/Day 1) C24 / Accumulation ratio (Day 14/Day 1) Cmax: (90% CI); for level at time molar at 24 h: both, plasma, po; for level at time molar at 24 h / AUC(0-t) / Cmax / Tmax / half-life: human; for AUC(0-t) / Cmax / Tmax / half-life: in vivo
[4] = Study-001 single oral dose plasma pharmacokinetics; format: in vivo, human; settings: 200 mg single dose
[5] = Study-001 safety and tolerability; format: in vivo, human
Outline: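 Single-center, randomized, double-blind, placebo-controlled, single-ascending oral dose study in healthy males aged 18–50. The test compound was given alone, with Labrasol or with sodium caprate. Dosing was fasted except one group after a high-fat breakfast. Escalations were ≥4 days apart, with ≥7-day washout per participant and safety review through ≥24 h. Monitoring covered AEs, physical exam, laboratory safety, 12-lead ECG and vital signs.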

[6] = Study-003 safety and tolerability; format: in vivo, human
[7] = Passive permeability in MDCKII cells; settings: MDCK, pH 7.4
[8] = 10 mg once daily 30 min post-meal + 360 mg sodium caprate, n=6
[9] = 10 mg once daily fasted + 360 mg sodium caprate, n=8
[10] = 20 mg once daily fasted + 360 mg sodium caprate, n=9

## COc1ccc(C[C@@H]2NC(=O)[C@H]([C@@H](C)O)NC(=O)[C@@H]3[C@@H]4CCN3C(=O)[C@@H]3Cc5cn(c6ccc(F)cc56)CCCCCCN(Cc5ccc(cc5)CCNC(=O)[C@]5(C)CCCN5C2=O)C(=O)CCC(=O)N[C@@H](C)C(=O)N[C@H](CNC(=O)CCCCC[N+](C)(C)C)C(=O)N[C@@H](Cc2cccc(c2)CNC(=O)CO4)C(=O)N3)cc1 [MK-0616]
[1]
  Oral bioavailability: demonstrated oral bioavailability
Solubility
  solubility: 7800 µg/mL
Solubility; pH 7
  solubility: > 7000 µg/mL
rats
  Tolerability: well tolerated
monkeys
  Tolerability: well tolerated
PCSK9 in human plasma
  IC50: 2.5 nM
[2]
  Genotoxicity / mutagenicity: not genotoxic or mutagenic
[3]; [8]
  Accumulation ratio (Day 14/Day 1) AUC0-24: 1.90 (1.42, 2.55) h•nmol/L
  Accumulation ratio (Day 14/Day 1) C24: 2.01 (1.51, 2.67) nmol/L
  Accumulation ratio (Day 14/Day 1) Cmax: 1.60 (1.17, 2.21) nmol/L
[3]; [9]
  Accumulation ratio (Day 14/Day 1) AUC0-24: 1.46 (1.13, 1.88) h•nmol/L
  Accumulation ratio (Day 14/Day 1) C24: 1.32 (1.03, 1.70) nmol/L
  Accumulation ratio (Day 14/Day 1) Cmax: 1.51 (1.15, 1.99) nmol/L
[3]; 10 mg vs same dose fasting
  Delay of Day 14 Tmax by low-fat breakfast 30 minutes prior to dose: approximately 6 hours
[3]; [10]
  Accumulation ratio (Day 14/Day 1) AUC0-24: 1.97 (1.54, 2.54) h•nmol/L
  Accumulation ratio (Day 14/Day 1) C24: 1.81 (1.42, 2.31) nmol/L
  Accumulation ratio (Day 14/Day 1) Cmax: 2.04 (1.56, 2.68) nmol/L
[3]; all doses evaluated in Study-003
  Plasma accumulation: approximately 2 fold
[3]; 20 mg once daily, C24, Day 14, 20 mg once daily fasted + 360 mg sodium caprate, n=9, footnote: median (min, max)
  level at time molar at 24 h: 11.1 nM
[3]; 20 mg, C24, Day 1, 20 mg once daily fasted + 360 mg sodium caprate, n=9, geometric mean (95% CI)
  level at time molar at 24 h: 6.13 nM
[3]; AUC0-24, Day 1, 20 mg once daily fasted + 360 mg sodium caprate, statin-treated, n=9, geometric mean (95% CI)
  AUC(0-t): 0.142 µM·h
[3]; AUC0-24, Day 14, 20 mg once daily fasted + 360 mg sodium caprate, n=9, geometric mean (95% CI)
  AUC(0-t): 0.28 µM·h
[3]; Day 1, 20 mg once daily fasted + 360 mg sodium caprate, n=9, geometric mean (95% CI)
  Cmax: 7.87 nM
[3]; Day 14, 20 mg once daily fasted + 360 mg sodium caprate, n=9, geometric mean (95% CI)
  Cmax: 16.1 nM
[3]; Day 14, all fasted doses
  Tmax: < 2 h
[3]; Day 14, 20 mg once daily fasted + 360 mg sodium caprate, n=9, median (min, max)
  Tmax: 1.8 h
[3]; t1/2, Day 14, 20 mg once daily fasted + 360 mg sodium caprate, n=9, geometric mean (% geometric CV)
  half-life: 244 h
[3]; t1/2, range, Day 14, across dose regimens
  half-life: 178 to 244 h
[3]; once daily dosing, all dosing regimens
  Time to steady state: by the end of the first week; also recorded: after 1 week
[4]
  Fold lower Cmax in the absence of 1,800 mg Labrasol vs same dose in the PE: > 5 fold
[5]; Study-001
  Deaths or serious AEs: No deaths or serious AEs
[5]; Study-001, n=28 of n=51 administered MK-0616
  Participants with ≥1 AE: 54.9%
[5]; Study-001, single-dose oral administration
  Tolerability: generally well tolerated
[6]; Study-003
  Deaths or serious AEs: No deaths or serious AEs
[6]; Study-003, 14 days of daily oral dosing
  Tolerability: generally well tolerated
[6]; Study-003, n=1
  Drug-related AE: dizziness: 3.2%
  Drug-related AE: dry mouth: 3.2%
  Drug-related AE: dyspepsia: 3.2%
  Drug-related AE: flushing: 3.2%
  Drug-related AE: hunger: 3.2%
  Drug-related AE: insomnia: 3.2%
[6]; Study-003, n=2
  Drug-related AE: gastroesophageal reflux disease: 6.5%
[6]; Study-003, n=7 of 31
  Participants with 1 or more drug-related AEs: 22.6%
[6]; Study-003, n=21 of n=31 administered MK-0616
  Participants with 1 or more AEs: 67.7%
[7]
  Papp: 0.71 ×10⁻⁶ cm/s
